Screening results deposited in PubChem BioAssay by several laboratories.
PostGolgi ctrl – inhibits growth of the yeast control strain; efflux-deficient yeast background strain, growth absorbance A615, 16 h; inhibition, % at 10 µM; 98,000 tested, 5% active; AID 738; in the data active = inhibition above about 30%
PostGolgi yeast – growth inhibition of a yeast mutant, post-Golgi transport screen; inhibition, % at 10 µM; AID 739; post-Golgi transport phenotypic cell assay; 98,000 tested, 0.9% active; in the data active = inhibition above about 30%;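 note: yeast cells grown in 1536-well plates; yeast grown about 18 h at 30C before absorbance read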
Pyk2 oligo antag – antagonists of human Pyk2 oligomerization | AID 1347419 | z-score (the deposit names both 25 µM and 10 µM) | 99,000 tested, 0.83% active | Q293 cells, Pyk2 FERM NanoBiT luminescence; hits give low values | Q14289;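 active = Z-score of -3 or lower, scaled per plate to the spread of control and sample wells; inactive = z-score above -3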;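 note: negative z-score means lost luminescence so less FERM oligomerization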
Ecoli tolC – E. coli tolC mutant growth inhibition. E. coli BW25113 tolC mutant growth, OD615. 65,000 tested, 2.2% active. AID 573. growth inhibition, % at 10 µM (by protocol);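 active = growth inhibition at or above a cutoff equal to the mean over every tested compound plus 3 SD, cut at about 60% in these data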;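 note: growth measured after 20 h incubation at 37 °C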
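test system = E. coli BW25113 ΔtolC::kan bacteria | medium = LB with kanamycin 50 µg/mL | signal = OD at 615 nm | schedule = 37 °C, 20 h exposure | evaluation = % inhibition of E. coli growth | compound dosing = one dose of 10 µM final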
FAK blocker – inhibitors of human focal adhesion kinase. AID 727. 97,000 tested, 0.84% active. biochemical FAK kinase activity assay. inhibition, %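 (tested at 7 µM)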;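 note: 0% = DMSO and 100% = reference compound high control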
Candida biofilm – kills Candida albicans biofilms; inhibition, % at 6 µM; 85,000 tested, 0.14% active; C. albicans biofilm + clotrimazole, Alamar Blue; AID 834;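 active = inhibition above 20%; inactive = inhibition below 20%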;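 note: preformed 24 hr biofilms exposed to compound for 48 hr; 0% = biofilm without compound and 100% = blank killed by clotrimazole plus chlorhexidine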
FAK inh confirm – FAK (human) inhibition confirmed; shares compounds with FAK blocker; FAK kinase biochemical inhibition assay; inhibition, % at 7 µM; 750 tested, 28% active; AID 794
* marks the source's active call; other numbers are inactive results; . = not tested or not shown. A selection: hits, their analogues and other compounds. The true share with any hit is near 6.9%. Cut-off read from the data, not from the text of the source, unless noted: active = inhibition above about 19%; inactive = the rest.

SMILES	PostGolgi ctrl	PostGolgi yeast	Pyk2 oligo antag	Ecoli tolC	FAK blocker	Candida biofilm	others
CCOC(=O)c1c(N)sc2c(O)c(Br)ccc12	49*	12	-0.03	12	19*	4	FAK inh confirm=1
Cc1noc(C)c1S(=O)(=O)NC1CCCc2ccccc21 (centres undefined)	4	-7	0.33	1	1	3
Cc1occc1C(=O)NC1CCCCCC1	19	-3	-0.62	-14	72*	5	FAK inh confirm=2
CC1CCc2c(sc3nn[nH]c(=O)c23)C1 (centres undefined)	5	-3	-0.35	.	26*	5	FAK inh confirm=7
Cc1ccc(/C=N\Nc2nc3ccc(Cl)cc3[nH]2)o1	10	19	-1.4	.	21*	.	FAK inh confirm=7
Fc1ccc(C2=Nn3c(Cc4ccccc4F)nnc3SC2)cc1	1	-6	0.39	.	-6	0
Cc1csc(NC(=O)CSc2nnc(-c3ccoc3C)o2)n1	-11	-8	0.62	8	11	7
CC(C)C12CN3CC(C(C)C)(CN(C1)C3c1ccccc1O)C2=O (centres undefined)	12	6	0.41	38	-2	9
CC(NC(=O)COc1ccc(Br)cc1)C(=O)O (centres undefined)	8	2	-0.29	-12	-2	-1
COc1ccc(Cl)cc1S(=O)(=O)N1CCN(Cc2ccc3c(c2)OCO3)CC1	15	-4	-0.59	14	-4	7
CC(C)=CC1C(C(=O)Nc2ccc(Br)cn2)C1(C)C (centres undefined)	12	-1	-1	15	27*	-2	FAK inh confirm=8
O=C(NC1CCCCC1)N1CCCc2ccccc21	2	-1	1.2	3	.	-3
CCCCn1c(SCC(=O)NCc2ccco2)nnc1-c1ccco1	4	-2	1.4	2	-3	3
CN1CCc2nc3sc(C(=O)C45CC6CC(CC(C6)C4)C5)c(N)c3cc2C1	95*	100*	-0.02	.	51*	.	FAK inh confirm=34*
CC(C(=O)NC1CCCC1)N(C(=O)c1snc(C(N)=O)c1N)c1ccc2c(c1)OCCO2 (centres undefined)	7	-5	-0.26	12	21*	6	FAK inh confirm=4
CC(=O)c1cccc(N(C(=O)Cn2nnc3ccccc32)C(C(=O)NC2CCCCC2)c2cn(C)nc2C)c1 (centres undefined)	6	-6	0.39	.	-1	1
CCn1c(=O)c(C(=O)Nc2nc3ccccc3[nH]2)c(O)c2ccccc21	98*	104*	-1.3	6	23*	.	FAK inh confirm=21*
CCn1nc(C)c(/C=N\NC(=O)c2ccc3c(c2)OCO3)c1C	1	3	0.24	.	1	.
Cc1ccc(CCNC(=O)C2CCCN(c3nc4ccccc4o3)C2)cc1 (centres undefined)	5	21	0.33	22	-1	7
CS(=O)(=O)N(CC(=O)N1CCOCC1)Cc1ccccc1	5	2	0	-9	35*	2	FAK inh confirm=1
O=C(NCCN1C(=O)C2C3C=CC(C3)C2C1=O)Nc1ccccc1 (centres undefined)	-3	0	.	-12	1	1
Cc1cc2ncn(S(=O)(=O)N(C)C)c2cc1C	3	5	0.91	.	19*	10	FAK inh confirm=5
CN1C(=O)N(C)C2(c3ccccc3)Nn3c(s/c(=C/c4ccccc4)c3=O)=NC12c1ccccc1 (centres undefined)	8	7	0.99	.	0	-1
CCOC(=O)N1CCC(N2C(=O)c3ccc(C(=O)NC4CCCCCC4)cc3C2=O)CC1	.	.	.	-4	.	4
Cc1ccc(CNC(=O)CS(=O)CC(=O)O)cc1 (centres undefined)	-2	-2	0.28	.	-1	-1
SMILES	PostGolgi ctrl	PostGolgi yeast	Pyk2 oligo antag	Ecoli tolC	FAK blocker	Candida biofilm	others
COc1ccc(CCNC(=O)c2ccc3nc(-c4ccco4)c(-c4ccco4)nc3c2)cc1OC	3	0	-0.99	27	54*	-7	FAK inh confirm=2
FC(F)(F)c1cc(Sc2ccccc2)nc(-c2ccccn2)n1	15	-13	1.1	.	1	.
CCOC(=O)C1CCN(CC(=O)Nc2c(C(=O)OC)[nH]c3ccc(Cl)cc23)CC1	10	3	-0.5	7	4	4
O=C(Nc1ccc(F)cc1)Nc1nnc(-c2ccncc2)s1	11	-6	-1.8	.	30*	.	FAK inh confirm=7
CCCn1nnc(NC(=O)c2ccc(-c3ccccc3)cc2)n1	6	-1	-0.73	-12	-4	11
CCOC(=O)C1CCN(C(=O)N(C)C)CC1	9	6	0.52	-18	0	6
Cn1nc(-c2ccc(Cl)cc2)nc2c(=O)n(C)c(=O)nc1-2	107*	106*	.	.	69*	12	FAK inh confirm=67*
O=C(N/N=C/c1cccs1)c1cc(-c2ccc3ccccc3c2)n[nH]1	59*	-3	-0.72	.	20*	.	FAK inh confirm=2
Cc1ccc(NC(=O)Cn2cncc2-c2ccc([N+](=O)[O-])cc2)cc1C	33*	1	-0.33	.	24*	.	FAK inh confirm=9
CC1(C)CCCN(C(=O)c2coc(=O)c(Br)c2)C1	-1	6	-0.28	-9	46*	-3	FAK inh confirm=68*
O=C(Nc1ccccc1Cl)ON=C1c2ccccc2-c2ccccc21	0	3	-0.53	.	35*	.	FAK inh confirm=11
CCCOP(=O)(OCCC)C(Nc1cccc(C(F)(F)F)c1)c1ccc(C)cc1 (centres undefined)	12	-4	-0.06	.	8	.
COc1ccc(OCC(=O)Nc2cccc(-c3nc4ccccc4[nH]3)c2)cc1	17	-5	-2.6	.	-5	.
O=C(C1COc2ccccc2O1)N1CCc2ccccc21 (centres undefined)	3	4	1	1	24*	7	FAK inh confirm=7
CCOC1OC2C(CO)OC(n3cnc4c(N)ncnc43)C2O1 (centres undefined)	16	2	.	-5	.	-1
CCOC(=O)N1CCN(C(=O)CSc2nnc(-c3cc(OC)cc(OC)c3)o2)CC1	0	-12	0.14	-4	5	3
Cc1nn(C(=O)c2ccco2)c(C)c1CN1C(=O)c2ccccc2C1=O	2	-9	-0.47	-6	32*	2	FAK inh confirm=8
COCCNC(=O)c1cc2c(=O)n(C)c3ccccc3c2n1C	-1	-8	.	2	4	5
Cc1ccc(NC(=O)CSc2nnc(-c3ccco3)c(-c3ccco3)n2)cc1	4	1	0.56	16	19*	6	FAK inh confirm=1
CC1CCN(c2cc(N)c(Cl)cc2[N+](=O)[O-])CC1	38*	-6	-0.51	.	2	.
CCCc1cc(=O)[nH]c(SCc2cc(C(=O)OC)c(C)o2)n1	-10	0	0.86	15	-2	3
N#C/C(=C(/O)C(Cl)c1ccccc1)c1nc2ccccc2s1 (centres undefined)	1	5	-1.6	.	-10	.
Cc1cccc(OCC(=O)Nc2ccc(N3CCN(C(=O)c4ccco4)CC3)cc2)c1	12	-3	0.36	.	6	.
Cn1c2ccccc2c(=O)n2c(=O)c3ccccc3cc12	-2	-1	.	27	31*	9	FAK inh confirm=47*
CCCCC(c1nnnn1CC1CCCO1)N1CCN(c2nc3ccccc3s2)CC1 (centres undefined)	8	-10	-2.2	20	4	2
Cc1cc(C)n2c(SCc3c(C)noc3C)nnc2n1	.	.	-0.17	-1	2	-7
